For series [1], the target named is Human immunodeficiency virus type 1 reverse transcriptase (Human immunodeficiency virus 1, UniProt Q72547). The series is described as follows: Inhibition of HIV1 recombinant RNA-dependent DNA polymerase activity of reverse transcriptase assessed as incorporation of radioactive dTTP into poly(rA)/oligo(dT).
Series [2] deals with Human immunodeficiency virus 1. Kind of series: Antiviral activity against HIV1 3B infected in human MT4 cells assessed as reduction of virus-induced cytopathic effect after 5 days. The class given is functional, organism-based. To be noted: Human immunodeficiency virus 1, 3B, MT4, 120 h. In short, it runs like this: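 MT-4 cells infected with HIV-1 IIIB at about 100-times the CCID50 per ml of cell suspension, plated and mixed with compound, then incubated at 37 °C for 5 days. Viable cell number was then determined. EC50 is the concentration that reduces virus-induced cytopathicity by 50%.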
(In general: Cytopathic effects are the visible damage that an infection or toxin causes in cultured cells.)

A short description of series [3]: Cytotoxicity against human MT4 cells after 5 days. The format is cell-based. An outline of the steps: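 Run in MT-4 cells in parallel with the HIV-1 IIIB cytopathicity assay, with 37 °C incubation for 5 days and a read-out of viable MT-4 cell number.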
Series [4] in a line: Selectivity index, CC50 for human MT4 cells to EC50 for HIV1 3B. The format is toxicity, cell-based. To be noted: read-out: Ratio CC50/EC50.

SMILES strings stand for the structures.

Take `O=C(CCl)Nc1ccc(Cl)cc1NS(=O)(=O)c1c(Cl)cccc1Cl`: in series [1], the IC50 came out at 32.7 µM. Moreover, the EC50 in series [2] came to 1.5 µM. Also, it took 160 µM to reach half-maximal cytotoxicity in series [3] (CC50 at 120 h). For the same compound, in series [4], the selectivity ratio is 107.
As to `O=C(CCl)Nc1ccc(Cl)cc1NS(=O)(=O)c1cc(Cl)cc(Cl)c1`, the concentration for half-maximal inhibition (IC50) in series [1] is 15.9 µM. Besides, the concentration giving a half-maximal response (EC50) in series [2] was determined as 8.99 µM. Moreover, in series [3], the half-maximal cytotoxic concentration (CC50) at 120 h was > 292 µM. Also, in series [4], the selectivity ratio is > 32.
For `O=c1[nH]c2ccc(Cl)cc2n1S(=O)(=O)c1c(Cl)cccc1Cl` the same measures were > 100 µM, 1.52 µM, > 331 µM and > 218.
For `O=C1CN(S(=O)(=O)c2cccc(F)c2)c2cc(Cl)ccc2N1` the same measures were > 40 µM, 7.04 µM, 189 µM and 27.
For `O=c1[nH]c2ccc(Cl)cc2n1S(=O)(=O)c1ccccc1F` the same measures were 0.85 µM, 0.23 µM, > 383 µM and > 1660.
For the compound `O=C1CN(S(=O)(=O)c2c(F)cccc2F)c2cc(Cl)ccc2N1`, in series [1], the 50% inhibitory concentration (IC50) is > 40 µM. In addition, the EC50 in series [2] was 20.7 µM. The compound further had a CC50 at 120 h in series [3] of 180 µM. In series [4], the selectivity ratio stood at 9.
For `O=C1CN(S(=O)(=O)c2ccccc2F)c2cc(Cl)ccc2N1`, in that order: > 40 µM, 6.1 µM, 197 µM and 32.
For `Cc1cc(C)cc(S(=O)(=O)N2CC(=O)Nc3ccc(Cl)cc32)c1`, in that order: > 40 µM, 0.1 µM, 80.6 µM and 782.
Regarding `O=C1CN(S(=O)(=O)c2cc(F)cc(F)c2)c2cc(Cl)ccc2N1`, the concentration for half-maximal inhibition (IC50) in series [1] was > 40 µM. The 50% effective concentration (EC50) in series [2] was 14 µM. Also, it took 187 µM to reach half-maximal cytotoxicity in series [3] (CC50 at 120 h). Also, the selectivity ratio in series [4] is 13.
For `N#Cc1cccc(S(=O)(=O)Nc2cc(Cl)ccc2NC(=O)CCl)c1` the same measures were 284 µM, > 156 µM, > 156 µM and < 1.
For `O=C1CN(S(=O)(=O)c2cc(Cl)cc(Cl)c2)c2cc(Cl)ccc2N1`, in that order: > 40 µM, 26.7 µM, ≥ 206 µM and > 8.
Consider `O=c1[nH]c2ccc(Cl)cc2n1S(=O)(=O)c1ccc(F)cc1`, for which the IC50 in series [1] is > 40 µM. Also, the 50% effective concentration (EC50) in series [2] stood at 36 µM. Further, the CC50 at 120 h in series [3] was ≥ 355 µM. The selectivity ratio in series [4] was ≥ 10.
For `O=C1CN(S(=O)(=O)c2c(Cl)cccc2Cl)c2cc(Cl)ccc2N1` the same measures were 1.67 µM, 1.09 µM, > 319 µM and > 293.
As for `O=c1[nH]c2ccc(Cl)cc2n1S(=O)(=O)c1cc(Cl)cc(Cl)c1`, the IC50 in series [1] stood at 0.003 µM. In addition, in series [2], the EC50 turned out to be 0.048 µM. The compound further came in with a cytotoxic concentration (CC50) at 120 h in series [3] of 179 µM. For the same compound, the selectivity ratio in series [4] stood at 3740.
For `O=C1CN(S(=O)(=O)c2ccc(F)cc2)c2cc(Cl)ccc2N1` the same measures were > 40 µM, > 172 µM, 172 µM and < 1.
With `N#Cc1cccc(S(=O)(=O)n2c(=O)[nH]c3ccc(Cl)cc32)c1`, in series [1], the IC50 is 0.36 µM. In series [2], the EC50 worked out at 0.149 µM. For the same compound, the midpoint of cytotoxicity in series [3], the CC50 at 120 h, lay at 205 µM. Moreover, the selectivity ratio in series [4] was determined as 1360.
On to `Cc1cc(C)cc(S(=O)(=O)Nc2cc(Cl)ccc2NC(=O)CCl)c1`, for which the IC50 in series [1] is 3.36 µM. Also, in series [2], the concentration giving a half-maximal response (EC50) amounted to 0.047 µM. The compound further displayed a CC50 at 120 h in series [3] of 35.1 µM. In series [4], the selectivity ratio amounted to 747.
As to `N#Cc1cccc(S(=O)(=O)N2CC(=O)Nc3ccc(Cl)cc32)c1`, in series [1], the IC50 was > 40 µM. The concentration giving a half-maximal response (EC50) in series [2] is ≥ 47.7 µM. For the same compound, the CC50 at 120 h in series [3] came out at 186 µM. Besides, in series [4], the selectivity ratio was ≤ 4.
For `O=C(CCl)Nc1ccc(Cl)cc1NS(=O)(=O)c1c(F)cccc1F`, in that order: 30.4 µM, 6.96 µM, 175 µM and 25.
For `O=C(CCl)Nc1ccc(Cl)cc1NS(=O)(=O)c1cc(F)cc(F)c1` the same measures were 27.8 µM, 11.2 µM, 179 µM and 16.
For `O=c1[nH]c2ccc(Cl)cc2n1S(=O)(=O)c1cccc(F)c1`, in that order: 0.132 µM, 0.043 µM, 128 µM and 2960.
For `O=C1Nc2ccc(Cl)cc2[C@@](C#CC2CC2)(C(F)(F)F)O1` [EFAVIRENZ], in series [3], the CC50 at 120 h is > 6 µM.
Same read-out and setting: in the case of `Cc1ccnc2c1NC(=O)c1cccnc1N2C1CC1` [NEVIRAPINE] it was > 15 µM.

Broadly, the IC50 is the point on the concentration scale where inhibition reaches its midpoint. In general, EC50 refers to the concentration at which the effect is half-maximal. As a reminder, the CC50 is the concentration that lowers cell viability or growth by half.
